Among the data in PubChem BioAssay AID504476 (NMMLSC, 2011) are EC50 and CC50 values, retold here.

Active and inactive are the calls of the source.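 How the source made its calls: active means toxic dose divided by the dose restoring drug killing exceeds 10, where toxic dose is under 15 µM; inactive means the rest.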

One assay deals with Jurkat/DNR + daunorubicin, trypan blue viability, 3 d. The assay is described as follows: daunorubicin sensitization of ABCB1 resistant cells, SAR follow-up, cell-based, Jurkat/DNR, trypan blue viability, SAR set 2 (AID 504476).
Settings: not given
A digest of the protocol:
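read-out = concentration halving cell viability | test system = Daunorubicin-resistant Jurkat/DNR cells | amount = 100,000 cells per mL | incubation = 3 days exposure | detection = trypan blue exclusion with light-microscopy cell counting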
Take `CC(=O)N1CCN(c2cc(-c3ccco3)nc3cc(-c4ccccc4)nn23)CC1`: the EC50 (usually the concentration giving half of the maximal effect) is 0.19 µM (inactive).
On the same count and under the same terms, the value for `COc1ccccc1-c1cc(N2CCN(C(=O)c3ccoc3)CC2)n2nc(-c3ccccc3)cc2n1` was 0.17 µM (inactive).
The same measure, in the same setting: the value for `COc1ccc(-c2cc3nc(-c4ccco4)cc(N4CCN(C(=O)c5ccoc5)CC4)n3n2)cc1` was 5.77 µM; that for `CC(=O)N1CCN(c2cc(-c3ccco3)nc3cc(-c4cccc(Cl)c4)nn23)CC1` was 0.08 µM.
Regarding `O=C(c1ccoc1)N1CCN(c2cc(-c3ccco3)nc3cc(-c4ccco4)nn23)CC1`, the EC50 was 0.19 µM (inactive).
Same read-out and setting: the value for `O=C(c1ccoc1)N1CCCN(c2cc(-c3ccco3)nc3cc(-c4ccccc4)nn23)C1` was 0.35 µM (inactive); that for `Cc1ccc(-c2cc3nc(-c4ccco4)cc(N4CCN(Cc5ccoc5)CC4)n3n2)cc1` was 0.35 µM (inactive); that for `O=C(c1ccoc1)N1CCN(c2cc(-c3ccoc3)nc3cc(-c4ccccc4)nn23)CC1` was 0.42 µM (inactive).
Still for that read-out and setting: the value for `COc1cccc(-c2cc3nc(-c4ccco4)cc(N4CCN(C(C)=O)CC4)n3n2)c1` was 0.32 µM; that for `COc1cccc(-c2cc(N3CCN(C(=O)c4ccoc4)CC3)n3nc(-c4ccccc4)cc3n2)c1` was 0.18 µM (inactive).

The same assay, now with this note: measured here: TD50 toxicity without chemotherapeutic.
As to `CC(=O)N1CCN(c2cc(-c3ccco3)nc3cc(-c4ccccc4)nn23)CC1`, the CC50 (in general, the concentration at which the toxic effect on the cells reaches its halfway point) turned out to be 10.1 µM.
For `COc1ccccc1-c1cc(N2CCN(C(=O)c3ccoc3)CC2)n2nc(-c3ccccc3)cc2n1`, the CC50 turned out to be 3.7 µM.
As for `COc1ccc(-c2cc3nc(-c4ccco4)cc(N4CCN(C(=O)c5ccoc5)CC4)n3n2)cc1`, the CC50 is greater than 100 µM.
On the same count and under the same terms, the value for `CC(=O)N1CCN(c2cc(-c3ccco3)nc3cc(-c4cccc(Cl)c4)nn23)CC1` was 17.6 µM.
Same read-out and setting: the value for `O=C(c1ccoc1)N1CCN(c2cc(-c3ccco3)nc3cc(-c4ccco4)nn23)CC1` was 1.93 µM; that for `O=C(c1ccoc1)N1CCCN(c2cc(-c3ccco3)nc3cc(-c4ccccc4)nn23)C1` was 12 µM.
Still for that read-out and setting: the value for `Cc1ccc(-c2cc3nc(-c4ccco4)cc(N4CCN(Cc5ccoc5)CC4)n3n2)cc1` was 12.5 µM.
As to `O=C(c1ccoc1)N1CCN(c2cc(-c3ccoc3)nc3cc(-c4ccccc4)nn23)CC1`, the CC50 is 7.3 µM.
Still for that read-out and setting: the value for `COc1cccc(-c2cc3nc(-c4ccco4)cc(N4CCN(C(C)=O)CC4)n3n2)c1` was 49.3 µM; that for `COc1cccc(-c2cc(N3CCN(C(=O)c4ccoc4)CC3)n3nc(-c4ccccc4)cc3n2)c1` was 5.7 µM.
